Measured values published in article PMC8273112 (ACS Infectious Diseases, 2021).
Structures can show the parent of a compound that is named as a salt. Where two headings read alike, the source gives them in different places.

Key:
[1] = test system: P. falciparum strain Tm90–C2B; test: SYBR Green growth inhibition assay, P. falciparum Tm90-C2B; format: cell-based, Plasmodium falciparum; settings: read-out: IC50 Tm90–C2B
In short: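 Human erythrocytes (≤28 days old), 2% hematocrit, asynchronous culture at 0.2% initial parasitemia, in RPMI-1640 with HEPES, hypoxanthine, glucose, glutamine and Albumax II. 2-fold serial dilution starting at 20 μM, quadruplicate. Incubated 72 h at 37 °C under 5% O2/5% CO2/90% N2. SYBR Green I dye-detergent added for at least 1 h in the dark; fluorescence read at 497/520 nm, normalized to untreated wells, plotted against log concentration.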

HepG2 cells = test: HepG2 cytotoxicity assay; format: cell-based, human; settings: read-out: IC50 cytotoxicity, 24 h drug, 24 h recovery
[2] = test system: P. falciparum A6 (SB1-A6); test: SYBR Green growth inhibition assay, P. falciparum A6; format: cell-based, Plasmodium falciparum; settings: read-out: IC50 A6, 72 h
In short: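 Asynchronous parasites grown in human erythrocytes in RPMI-1640 with HEPES, hypoxanthine and Albumax II under 5% O2/5% CO2/90% N2 at 37 °C. Test compound in 2-fold serial dilution from 20 μM, run in quadruplicate, at 2% hematocrit and 0.2% starting parasitemia for 72 h. SYBR Green I lysis dye added for ≥1 h in the dark. Fluorescence read at 497/520 nm, normalized to untreated wells and plotted against log concentration.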

[3] = test system: Plasmodium falciparum strain Dd2; test: SYBR Green growth inhibition assay, P. falciparum Dd2; format: cell-based
[4] = test system: Plasmodium falciparum strain D6; test: SYBR Green growth inhibition assay, P. falciparum D6; format: cell-based; settings: read-out: IC50 D6
Plasmodium yoelii = test: Modified 4-day Peters test, murine malaria; format: in vivo, Plasmodium yoelii in mice; settings: for P. yoelii ED90 / P. yoelii ED50: oral gavage days 1–4, parasitemia day 5, mice; for P. yoelii NRD (nonrecrudescence dose, cure dose): oral gavage up to 25 mg/kg/day, no parasites at day 30
[5] = Murine microsomal stability; format: in vitro ADME; settings: mouse, pooled murine liver microsomes; for CLint scaled at 1 μM: pH 7.4; for half-life at 1 μM: pH 7.4, murine microsomal stability, t1/2, 1 μM, 0.5 mg/mL protein, 37 °C, 1 h, NADPH
[6] = multidrug-resistant clinical isolate also resistant to atovaquone, 72 h
[7] = in-house derived mutant line resistant to respiratory antagonists
[8] = read-out: IC50 Dd2, multidrug-resistant P. falciparum strain Dd2, 72 h
[9] = P. falciparum pan-sensitive strain D6, 72 h, average of two to four determinations
[10] = Plasmodium falciparum, TM90, 72 h
[11] = Plasmodium falciparum, DD2, 72 h, read-out: IC50 Dd2
[12] = Plasmodium falciparum, D6, 72 h
[13] = Plasmodium falciparum, DD2, 48 h, read-out: IC50 Dd2, 48 h
[14] = Plasmodium falciparum, DD2, 72 h, read-out: IC50 Dd2, 72 h
[15] = Plasmodium falciparum, DD2, 96 h, read-out: IC50 Dd2, 96 h

Compound	IC50 [1, 10]	IC50 ([2]; Plasmodium falciparum)	IC50 [3, 11]	IC50 [4, 12]	other results
2,2′-Bis[(4-carbonamidophenyl)methylene]carbonimidic Dihydrazide Hydrochloride [Compound 30]					IC50 [1, 6]: 727 nM; IC50 (HepG2 cells): 42000 nM; IC50 [2, 7]: 516 nM; IC50 [3, 8]: 405 nM; IC50 [4, 9]: 527 nM
Cl.N#Cc1cc(/C=N/NC(=N)N/N=C/c2ccc(F)c(C#N)c2)ccc1F [Compound 1, 2,2′-Bis[(3-cyano-4-fluorophenyl)methylene]carbonimidic Dihydrazide Hydrochloride]	16 nM	14 nM	12 nM	4 nM	P. yoelii ED90 (Plasmodium yoelii): 0.28 mg/kg/day; CLint scaled at 1 μM [5]: 29.3 mL/min/kg; half-life at 1 μM [5]: > 150 min
N=C(N/N=C/c1ccccc1F)N/N=C/c1ccccc1F [Compound 2, 2,2′-Bis[(2-fluorophenyl)methylene]carbonimidic Dihydrazide Hydrochloride]	> 5000 nM	1890 nM	4590 nM	2870 nM	
N=C(N/N=C/c1cccc(F)c1)N/N=C/c1cccc(F)c1 [Compound 3, 2,2′-Bis[(3-fluorophenyl)methylene]carbonimidic Dihydrazide Hydrochloride]	> 5000 nM	426 nM	> 5000 nM	767 nM	
N=C(N/N=C/c1ccc(F)cc1)N/N=C/c1ccc(F)cc1 [Compound 4, 2,2′-Bis[(4-fluorophenyl)methylene]carbonimidic Dihydrazide Hydrochloride]	4900 nM	369 nM	3790 nM	1020 nM	
N=C(N/N=C/c1ccccc1Cl)N/N=C/c1ccccc1Cl [Compound 5, 2,2′-Bis[(2-chlorophenyl)methylene]carbonimidic Dihydrazide Hydrochloride]	1220 nM	348 nM	961 nM	334 nM	
N=C(N/N=C/c1cccc(Cl)c1)N/N=C/c1cccc(Cl)c1 [Compound 6, 2,2′-Bis[(3-chlorophenyl)methylene]carbonimidic Dihydrazide Hydrochloride]	664 nM	237 nM	567 nM	202 nM	
N=C(N/N=C/c1ccccc1Br)N/N=C/c1ccccc1Br [Compound 7, 2,2′-Bis[(2-bromophenyl)methylene]carbonimidic Dihydrazide Hydrochloride]	974 nM	876 nM	715 nM	280 nM	
N=C(N/N=C/c1cccc(Br)c1)N/N=C/c1cccc(Br)c1 [Compound 8, 2,2′-Bis[(3-bromophenyl)methylene]carbonimidic Dihydrazide Hydrochloride]	1840 nM	502 nM	1520 nM	572 nM	
N=C(N/N=C/c1ccc(Br)cc1)N/N=C/c1ccc(Br)cc1 [Compound 9, 2,2′-Bis[(4-bromophenyl)methylene]carbonimidic Dihydrazide Hydrochloride]	899 nM	269 nM	876 nM	277 nM	
Cc1ccc(/C=N/NC(=N)N/N=C/c2ccc(C)cc2)cc1 [Compound 10, 2,2′-Bis[(4-methylphenyl)methylene]carbonimidic Dihydrazide Hydrochloride]	2530 nM	> 5000 nM	2430 nM	905 nM	
COc1ccc(/C=N/NC(=N)N/N=C/c2ccc(OC)cc2)cc1 [Compound 11, 2,2′-Bis[(4-methoxyphenyl)methylene]carbonimidic Dihydrazide Hydrochloride]	> 5000 nM	289 nM	1600 nM	263 nM	
N=C(N/N=C/c1ccc(C(F)(F)F)cc1)N/N=C/c1ccc(C(F)(F)F)cc1 [Compound 12, 2,2′-Bis[(4-trifluoromethylphenyl)methylene]carbonimidic Dihydrazide Hydrochloride]	2740 nM	567 nM	1540 nM	614 nM	
N=C(N/N=C/c1ccccc1OC(F)(F)F)N/N=C/c1ccccc1OC(F)(F)F [Compound 14, 2,2′-Bis[(2-trifluoromethoxyphenyl)methylene]carbonimidic Dihydrazide Hydrochloride]	> 5000 nM	391 nM	2330 nM	1080 nM	
N=C(N/N=C/c1cccc(OC(F)(F)F)c1)N/N=C/c1cccc(OC(F)(F)F)c1 [Compound 15, 2,2′-Bis[(3-trifluoromethoxyphenyl)methylene]carbonimidic Dihydrazide Hydrochloride]	2990 nM	689 nM	1570 nM	670 nM	
Cl.N=C(N/N=C/c1ccc(OC(F)(F)F)cc1)N/N=C/c1ccc(OC(F)(F)F)cc1 [Compound 16, 2,2′-Bis[(4-trifluoromethoxyphenyl)methylene]carbonimidic Dihydrazide Hydrochloride]	114 nM	52 nM	83 nM	39 nM	IC50 [3, 13]: 410 nM; IC50 [3, 14]: 195 nM; IC50 [3, 15]: 192 nM; P. yoelii ED50 (Plasmodium yoelii): 1.2 mg/kg/day; P. yoelii ED90 (Plasmodium yoelii): 3.7 mg/kg/day; P. yoelii NRD (nonrecrudescence dose, cure dose) (Plasmodium yoelii): 12.5 mg/kg/day; CLint scaled at 1 μM [5]: 31.7 mL/min/kg; half-life at 1 μM [5]: > 150 min
N=C(N/N=C/c1ccc(OC(F)F)cc1)N/N=C/c1ccc(OC(F)F)cc1 [Compound 18, 2,2′-Bis[(4-difluoromethoxyphenyl)methylene]carbonimidic Dihydrazide Hydrochloride]	193 nM	87 nM	191 nM	71 nM	
N#Cc1ccccc1/C=N/NC(=N)N/N=C/c1ccccc1C#N [Compound 20, 2,2′-Bis[(2-cyanophenyl)methylene]carbonimidic Dihydrazide Hydrochloride]	1990 nM	969 nM	2100 nM	1020 nM	
Cl.N#Cc1cccc(/C=N/NC(=N)N/N=C/c2cccc(C#N)c2)c1 [Compound 21, 2,2′-Bis[(3-cyanophenyl)methylene]carbonimidic Dihydrazide Hydrochloride]	31 nM	24 nM	20 nM	7 nM	IC50 [3, 13]: 31 nM; IC50 [3, 14]: 21 nM; IC50 [3, 15]: 22 nM; P. yoelii ED50 (Plasmodium yoelii): 7.1 mg/kg/day; P. yoelii ED90 (Plasmodium yoelii): 9.4 mg/kg/day; P. yoelii NRD (nonrecrudescence dose, cure dose) (Plasmodium yoelii): >25 mg/kg/day; CLint scaled at 1 μM [5]: 93.8 mL/min/kg; half-life at 1 μM [5]: 58.2 min
N=C(N/N=C/c1ccccc1)N/N=C/c1ccccc1 [Compound 24, 2,2′-Bis(phenylmethylene)carbonimidic Dihydrazide Hydrochloride]	> 5000 nM	581 nM	4300 nM	705 nM	
N=C(NN=Cc1ccc(O)cc1)NN=Cc1ccc(O)cc1 [Compound 25, 2,2′-Bis[(4-phenol)methylene]carbonimidic Dihydrazide Hydrochloride]					IC50 [1, 6]: 286 nM; IC50 (HepG2 cells): 39000 nM; IC50 [2, 7]: 278 nM; IC50 [3, 8]: 240 nM; IC50 [4, 9]: 143 nM
N=C(NN=Cc1ccc(-c2ccccc2)cc1)NN=Cc1ccc(-c2ccccc2)cc1 [Compound 26, 2,2′-Bis[(4-diphenyl)methylene]carbonimidic Dihydrazide Hydrochloride]					IC50 [1, 6]: 71 nM; IC50 (HepG2 cells): > 200000 nM; IC50 [2, 7]: 33 nM; IC50 [3, 8]: 87 nM; IC50 [4, 9]: 15 nM
CN(C)c1ccc(/C=N/NC(=N)N/N=C/c2ccc(N(C)C)cc2)cc1 [Compound 28, 2,2′-Bis[(4-dimethylaminophenyl)methylene]carbonimidic Dihydrazide Hydrochloride]	213 nM	122 nM	264 nM	118 nM	
N=C(N/N=C/c1ccc(N2CCOCC2)cc1)N/N=C/c1ccc(N2CCOCC2)cc1 [Compound 33, 2,2′-Bis[(4-morpholinophenyl)methylene]carbonimidic Dihydrazide Hydrochloride]	295 nM	116 nM	329 nM	131 nM	
N=C(N/N=C/c1ccccc1)N/N=C/c1ccccc1F [Compound 38, 2-(Phenylmethylene)-2′-[(2-Fluorophenyl)methylene]carbonimidic Dihydrazide Hydrochloride]	> 5000 nM	833 nM	2200 nM	1030 nM	
O=C(c1ccc(F)cc1)C1CCN(CCn2c(=O)[nH]c3ccccc3c2=O)CC1 [ketanserin, reference compound]					half-life at 1 μM [5]: 14.5 min
